The source of these data is publication PMC2872052 (Peptides, 2010).

The term EC50 denotes the midpoint of the concentration-response curve. Lower therefore signals a more potent agent.

The target of the experiment is wild type rat secretin receptor (Rattus norvegicus, UniProt P23811). As to the kind of experiment: cAMP responses in secretin receptor-bearing CHO-SecR cells. The class given is cell-based. The conditions noted are these: for agonist (biological) activity at the secretin receptor, in words: cAMP responses in CHO-SecR cells, relative to maximal response to secretin. In a few lines: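 CHO cells stably expressing wild-type rat secretin receptor, grown 48 h at ~8,000 cells/well, washed twice in PBS, then stimulated 30 min at 37 °C with increasing test-compound concentrations in Krebs-Ringers/HEPES pH 7.4 with 0.2% BSA, 0.1% bacitracin and 1 mM IBMX. Lysis in 6% ice-cold perchloric acid, neutralised to pH 6, cAMP by LANCE. Normalised to maximal secretin response; three experiments in duplicate.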
wild type rat secretin receptor, sequence (P23811 26-449): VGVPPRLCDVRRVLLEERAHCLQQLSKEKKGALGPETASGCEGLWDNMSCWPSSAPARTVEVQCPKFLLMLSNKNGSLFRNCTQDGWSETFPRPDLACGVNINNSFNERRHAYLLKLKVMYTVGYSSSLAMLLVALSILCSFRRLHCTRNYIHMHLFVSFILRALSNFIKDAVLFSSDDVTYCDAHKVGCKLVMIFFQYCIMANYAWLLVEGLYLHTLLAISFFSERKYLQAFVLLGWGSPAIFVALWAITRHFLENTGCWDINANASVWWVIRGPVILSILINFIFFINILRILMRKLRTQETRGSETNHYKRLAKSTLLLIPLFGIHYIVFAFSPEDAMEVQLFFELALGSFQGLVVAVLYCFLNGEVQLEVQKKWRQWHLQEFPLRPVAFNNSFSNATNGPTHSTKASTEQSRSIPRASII

Where a SMILES comes first, the peptide text is derived from it. [ ]: non-standard residue; d: D form.

On to `C[C@@H]1NC(=O)[C@H](C)NC(=O)[C@@H](C)NC(=O)[C@H](C)NC(=O)[C@H](CC(=O)O)NC(=O)[C@H](Cc2c[nH]c3ccccc23)NC1=O` [c[AAWDAa]] (cyclo(AAWDA[dA])), for which the EC50 was 23 ± 5.3 µM and the “agonist (biological) activity at the secretin receptor, in words” value is recorded as “full agonist activity”.
The like results for `C[C@@H]1NC(=O)[C@H](C)NC(=O)[C@H](CC(=O)O)NC(=O)[C@H](Cc2c[nH]c3ccccc23)NC(=O)[C@H](C)NC(=O)[C@@H](C)NC1=O` [c[AWDAAa]] (cyclo(AA[dA]AWD)) were, in that order, 21 ± 4.2 µM and “full agonist activity”.
`O=C(O)C[C@@H]1NC(=O)[C@H](Cc2c[nH]c3ccccc23)NC(=O)[C@H](CC(=O)O)NC(=O)[C@H](Cc2c[nH]c3ccccc23)NC(=O)[C@@H](CC(=O)O)NC(=O)[C@H](Cc2c[nH]c3ccccc23)NC1=O` [c[WDWDWd]] (cyclo(DWDW[dD]W)) showed an EC50 of 11.7 ± 3 µM.
